Experimental data: ChEMBL document CHEMBL4346654 (Eur J Med Chem, 2019)
≈ marks a conversion by molar mass, not a printed value.

Legend:
Type in all cases: functional
[1] = test system: Staphylococcus aureus; test: Antibacterial activity against MLS-resistant Staphylococcus aureus PU 32 expressing inducible ermA gene assessed as reduction in microbial growth by CLSI based two-fold broth dilution method
[2] = test system: Streptococcus pneumoniae; test: Antibacterial activity against erythromycin-susceptible Streptococcus pneumoniae ATCC49619 assessed as reduction in microbial growth by CLSI based two-fold broth dilution method
[3] = test system: Streptococcus pneumoniae; test: Bactericidal activity against erythromycin-susceptible Streptococcus pneumoniae ATCC49619 pretreated followed by subculture in absence of compound measured after 24 hrs
How it was run: (§1)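 Isolates were identified by 16S rDNA sequencing. MIC was determined by CLSI-recommended two-fold broth dilution. For MBC, samples from 1–8 fold MIC were transferred to culture medium and subcultured for 24 h without antibiotic.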

[4] = test system: Haemophilus influenzae; test: Antibacterial activity against azithromycin-susceptible Haemophilus influenzae ATCC 49247 assessed as reduction in microbial growth by CLSI based two-fold broth dilution method
[5] = test system: Streptococcus pneumoniae; test: Antibacterial activity against Streptococcus pneumoniae 07P390 expressing constitutive ermB gene assessed as reduction in microbial growth by CLSI based two-fold broth dilution method
[6] = test system: Streptococcus pneumoniae; test: Antibacterial activity against penicillin-susceptible Streptococcus pneumoniae PU 09 expressing mef gene assessed as reduction in microbial growth by CLSI based two-fold broth dilution method
[7] = test system: Streptococcus pneumoniae; test: Bactericidal activity against penicillin-susceptible Streptococcus pneumoniae PU 09 expressing mef gene pretreated followed by subculture in absence of compound measured after 24 hrs; how it was run: as §1
[8] = test system: Streptococcus pneumoniae; test: Selectivity ratio of MBC to MIC for penicillin-susceptible Streptococcus pneumoniae PU 09 expressing mef gene; how it was run: as §1
[9] = test system: Streptococcus pneumoniae; test: Bactericidal activity against Streptococcus pneumoniae 07P390 expressing constitutive ermB gene pretreated followed by subculture in absence of compound measured after 24 hrs; how it was run: as §1
[10] = test system: Streptococcus pneumoniae; test: Selectivity ratio of MBC to MIC for Streptococcus pneumoniae 07P390 expressing constitutive ermB gene; how it was run: as §1
[11] = test system: Haemophilus influenzae; test: Bactericidal activity against azithromycin-susceptible Haemophilus influenzae ATCC 49247 pretreated followed by subculture in absence of compound measured after 24 hrs; how it was run: as §1
[12] = test system: Streptococcus pyogenes; test: Antibacterial activity against MLS-resistant Streptococcus pyogenes 01-968 expressing inducible ermB gene assessed as reduction in microbial growth by CLSI based two-fold broth dilution method
[13] = test system: Streptococcus pyogenes; test: Bactericidal activity against MLS-resistant Streptococcus pyogenes 01-968 expressing inducible ermB gene pretreated followed by subculture in absence of compound measured after 24 hrs
How it was run: (§2)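 MBC assay. Following MIC determination by CLSI standard two-fold broth dilution, samples at 1–8 fold MIC were transferred to fresh culture medium. They were subcultured for 24 h without antibiotic. Isolates were identified by 16S rDNA sequencing. S. aureus ATCC 29213 was used as a control strain.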

[14] = test system: Streptococcus pyogenes; test: Selectivity ratio of MBC to MIC for MLS-resistant Streptococcus pyogenes 01-968 expressing inducible ermB gene
How it was run: (§3)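 MBC/MIC ratio. MIC was measured by CLSI standard two-fold broth dilution. MBC was measured by transferring samples at 1–8 fold MIC to culture medium and subculturing for 24 h without antibiotic. Isolates were identified by 16S rDNA sequencing.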

[15] = test system: Staphylococcus aureus; test: Bactericidal activity against MLS/methicillin-resistant Staphylococcus aureus PU 32 expressing inducible ermA gene pretreated followed by subculture in absence of compound measured after 24 hrs; how it was run: as §2
[16] = test system: Staphylococcus aureus; test: Selectivity ratio of MBC to MIC for MLS/methicillin-resistant Staphylococcus aureus PU 32 expressing inducible ermA gene; how it was run: as §3
[17] = test system: Staphylococcus aureus; test: Antibacterial activity against MLS-resistant Staphylococcus aureus PU 20 expressing constitutive ermC gene assessed as reduction in microbial growth by CLSI based two-fold broth dilution method
[18] = test system: Streptococcus pyogenes; test: Antibacterial activity against MLS-resistant Streptococcus pyogenes 12-206 expressing constitutive ermA gene assessed as reduction in microbial growth by CLSI based two-fold broth dilution method
[19] = test system: Streptococcus pyogenes; test: Bactericidal activity against MLS-resistant Streptococcus pyogenes 12-206 expressing constitutive ermA gene pretreated followed by subculture in absence of compound measured after 24 hrs; how it was run: as §2
[20] = test system: Streptococcus pyogenes; test: Selectivity ratio of MBC to MIC for MLS-resistant Streptococcus pyogenes 12-206 expressing constitutive ermA gene; how it was run: as §3
[21] = test system: Streptococcus pyogenes; test: Antibacterial activity against Streptococcus pyogenes 12-207 expressing mef gene assessed as reduction in microbial growth by CLSI based two-fold broth dilution method
[22] = test system: Streptococcus pyogenes; test: Bactericidal activity against Streptococcus pyogenes 12-207 expressing mef gene pretreated followed by subculture in absence of compound measured after 24 hrs; how it was run: as §1
[23] = test system: Streptococcus pyogenes; test: Selectivity ratio of MBC to MIC for Streptococcus pyogenes 12-207 expressing mef gene; how it was run: as §1
[24] = test system: Moraxella catarrhalis; test: Antibacterial activity against erythromycin-susceptible Moraxella catarrhalis 13L332 assessed as reduction in microbial growth by CLSI based two-fold broth dilution method
[25] = test system: Moraxella catarrhalis; test: Bactericidal activity against erythromycin-susceptible Moraxella catarrhalis 13L332 pretreated followed by subculture in absence of compound measured after 24 hrs; how it was run: as §1
[26] = test system: Moraxella catarrhalis; test: Selectivity ratio of MBC to MIC for erythromycin-susceptible Moraxella catarrhalis 13L332; how it was run: as §1
[27] = test system: Streptococcus pneumoniae; test: Selectivity ratio of MBC to MIC for erythromycin-susceptible Streptococcus pneumoniae ATCC49619; how it was run: as §1
[28] = test system: Haemophilus influenzae; test: Selectivity ratio of MBC to MIC for azithromycin-susceptible Haemophilus influenzae ATCC 49247; how it was run: as §1
[29] = test system: Staphylococcus aureus; test: Bactericidal activity against MLS-resistant Staphylococcus aureus PU 20 expressing constitutive ermC gene pretreated followed by subculture in absence of compound measured after 24 hrs; how it was run: as §2

Row | SMILES | MIC [1] | MIC [2] | MBC [3] | MIC [4] | MIC [5] | MIC [6] | MBC [7] | Selectivity ratio [8] | MBC [9] | Selectivity ratio [10] | MBC [11] | MIC [12] | MBC [13] | Selectivity ratio [14] | MBC [15] | Selectivity ratio [16] | MIC [17] | MBC [22] | Selectivity ratio [27] | Selectivity ratio [28] | also measured
1 | CC[C@H]1OC(=O)[C@@](C)(F)C(=O)[C@H](C)[C@@H](O[C@@H]2O[C@H](C)C[C@H](N(C)C)[C@H]2O)[C@](C)(OC/C=C/c2ccc3c(c2)c(=O)c(C(=O)NC)cn3CC)C[C@@H](C)/C(=N\OC)[C@H](C)[C@H]2OC(=O)O[C@@]21C | 0.25 µg/mL | ≤ 0.008 µg/mL | ≤ 0.008 µg/mL | 256 µg/mL | 0.031 µg/mL | 0.5 µg/mL | 1 µg/mL (≈ 1.09 µM) | 2 | > 0.25 µg/mL | >8 | > 256 µg/mL | ≤ 0.002 µg/mL | 0.008 µg/mL (≈ 0.00874 µM) | >=4 | > 2 µg/mL | >8 | > 256 µg/mL | 0.25 µg/mL (≈ 0.273 µM) | – | – | MIC [18]: ≤ 0.002 µg/mL; MBC [19]: > 0.016 µg/mL; Selectivity ratio [20]: >8; MIC [21]: 0.062 µg/mL; Selectivity ratio [23]: 4; MIC [24]: 0.5 µg/mL; MBC [25]: 4 µg/mL (≈ 4.37 µM); Selectivity ratio [26]: 8
2 | CC[C@H]1OC(=O)[C@@](C)(F)C(=O)[C@H](C)[C@@H](O[C@@H]2O[C@H](C)C[C@H](N(C)C)[C@H]2O)[C@](C)(OC/C=C/c2ccc3[nH]ccc(=O)c3c2)C[C@@H](C)/C(=N\OC)[C@H](C)[C@H]2OC(=O)O[C@@]21C | 1 µg/mL | 0.062 µg/mL | 0.062 µg/mL (≈ 0.0747 µM) | 8 µg/mL | 0.25 µg/mL | 2 µg/mL | 4 µg/mL (≈ 4.82 µM) | 2 | 1 µg/mL (≈ 1.2 µM) | 4 | 16 µg/mL (≈ 19.3 µM) | 0.125 µg/mL | 1 µg/mL (≈ 1.2 µM) | 8 | 8 µg/mL (≈ 9.64 µM) | 8 | 256 µg/mL | – | 1 | 2 | MBC [29]: > 256 µg/mL
3 | CC[C@H]1OC(=O)[C@@](C)(F)C(=O)[C@H](C)[C@@H](O[C@@H]2O[C@H](C)C[C@H](N(C)C)[C@H]2O)[C@](C)(OC)C[C@@H](C)/C(=N\OCC#Cc2ccc3[nH]ccc(=O)c3c2)[C@H](C)[C@H]2OC(=O)O[C@@]21C | 1 µg/mL | 0.062 µg/mL | 0.125 µg/mL (≈ 0.151 µM) | 16 µg/mL | 16 µg/mL | 4 µg/mL | 4 µg/mL (≈ 4.83 µM) | 1 | 32 µg/mL (≈ 38.6 µM) | 2 | 16 µg/mL (≈ 19.3 µM) | ≤ 0.008 µg/mL | > 0.062 µg/mL | >8 | 8 µg/mL (≈ 9.66 µM) | 8 | 256 µg/mL | – | 2 | 1 | MBC [29]: > 256 µg/mL
4 | CC[C@H]1OC(=O)[C@H](C)[C@@H](O[C@H]2C[C@@](C)(OC)[C@@H](O)[C@H](C)O2)[C@H](C)[C@@H](O[C@@H]2O[C@H](C)C[C@H](N(C)C)[C@H]2O)[C@](C)(O)C[C@@H](C)CN(C)[C@H](C)[C@@H](O)[C@]1(C)O [AZITHROMYCIN] | 32 µg/mL | 0.062 µg/mL | 0.25 µg/mL (≈ 0.334 µM) | 2 µg/mL | 256 µg/mL | 8 µg/mL | 16 µg/mL (≈ 21.4 µM) | 2 | > 256 µg/mL | – | 8 µg/mL (≈ 10.7 µM) | 8 µg/mL | > 64 µg/mL | >8 | 32 µg/mL (≈ 42.7 µM) | 1 | > 256 µg/mL | 16 µg/mL (≈ 21.4 µM) | 4 | 4 | MIC [18]: > 256 µg/mL; MIC [21]: 16 µg/mL; Selectivity ratio [23]: 1; MIC [24]: 0.031 µg/mL; MBC [25]: 0.25 µg/mL (≈ 0.334 µM); Selectivity ratio [26]: 8
5 | O=C(O)c1cn(C2CC2)c2cc(N3CCNCC3)c(F)cc2c1=O [CIPROFLOXACIN] | – | – | 2 µg/mL (≈ 6.04 µM) | – | – | – | 4 µg/mL (≈ 12.1 µM) | – | 4 µg/mL (≈ 12.1 µM) | – | 0.004 to 0.008 µg/mL (≈ 0.0121 to 0.0241 µM) | – | 0.5 to 2 µg/mL (≈ 1.51 to 6.04 µM) | – | > 256 µg/mL | – | – | 2 µg/mL (≈ 6.04 µM) | – | – | MBC [29]: > 256 µg/mL; MBC [19]: > 1 µg/mL
